Key:
RS4-11 [1] = assay: Antiproliferative activity against human RS4-11 cells assessed as inhibition of cell proliferation; type: functional
Outline: (§1)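 Cells seeded at 8 × 10³/well and held 18 h at 37 °C, 5% CO₂. Medium then replaced with compound at several concentrations for 72 h at 37 °C, followed by MTT viability read-out. GI50 is taken against cells given the maximum DMSO (0.25%), which is set as 100% viability. Dose-response curves come from at least three independent experiments run in triplicate and are reported as mean ± SE.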

HeLa [2] = assay: Antiproliferative activity against human HeLa cells assessed as inhibition of cell proliferation; type: functional; outline: as §1
CCRF-CEM [3] = assay: Antiproliferative activity against human CCRF-CEM cells assessed as inhibition of cell proliferation; type: functional; outline: as §1
HT-29 [4] = assay: Antiproliferative activity against human HT-29 cells assessed as inhibition of cell proliferation; type: functional; outline: as §1
CCRF-CEM [5] = assay: Antiproliferative activity against human CCRF-CEM cells assessed as inhibition of cell proliferation incubated for 72 hrs by MTT assay; type: functional; outline: as §1
[6] = Inhibition of [methyl-14C]choline uptake in human HT-29 cells at 30 uM incubated for 10 mins followed by removal of medium containing compound and subsequent addition of [methyl-14C]choline measured after 5 mins relative to control; type: functional; conditions: HT-29, 10 min
Outline: (§2)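 Cells at 200,000/well were incubated for 10 min at 37 °C in medium with or without CKα1 inhibitor. The medium was then removed and cells were exposed to [methyl-¹⁴C]choline (31 Ci/mol) for 5 min at 37 °C. Uptake was stopped by aspiration and two ice-cold PBS washes containing choline. Inhibition is expressed as % of untreated control.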

[7] = Inhibition of [methyl-14C]choline uptake in human HT-29 cells at 10 uM incubated for 10 mins followed by removal of medium containing compound and subsequent addition of [methyl-14C]choline measured after 5 mins relative to control; type: functional; conditions: HT-29, 10 min; outline: as §2
Choline kinase alpha [8] = target: T1, Choline kinase alpha (Homo sapiens, UniProt P35790); assay: (§3) Inhibition of human CKalpha1 assessed as reduction in 14C incorporation from [methyl-14C]choline to phosphatidylcholine at 30 uM using [methyl-14C]choline as substrate preincubated for 5 mins in presence of ATP and MgCl2 followed by substrate addition and measured after 10 mins by liquid scintillation counting method relative to control; conditions: time 15.0 min
Outline: (§4)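 Purified human CKα1 (20 ng) in 100 mM Tris pH 8.5 with 10 mM MgCl₂ and 10 mM ATP, DMSO ≤0.1%, was preincubated 5 min at 37 °C. Reaction was started with 1 mM [methyl-¹⁴C]choline (4500 dpm/nmol), run 10 min at 37 °C and stopped in boiling water. Product was separated by silica TLC, scraped and scintillation-counted against DMSO controls. At least three experiments were run; IC50 was obtained from sigmoidal dose-response fits.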
Target sequence in this assay (P35790 whole entry, looked up): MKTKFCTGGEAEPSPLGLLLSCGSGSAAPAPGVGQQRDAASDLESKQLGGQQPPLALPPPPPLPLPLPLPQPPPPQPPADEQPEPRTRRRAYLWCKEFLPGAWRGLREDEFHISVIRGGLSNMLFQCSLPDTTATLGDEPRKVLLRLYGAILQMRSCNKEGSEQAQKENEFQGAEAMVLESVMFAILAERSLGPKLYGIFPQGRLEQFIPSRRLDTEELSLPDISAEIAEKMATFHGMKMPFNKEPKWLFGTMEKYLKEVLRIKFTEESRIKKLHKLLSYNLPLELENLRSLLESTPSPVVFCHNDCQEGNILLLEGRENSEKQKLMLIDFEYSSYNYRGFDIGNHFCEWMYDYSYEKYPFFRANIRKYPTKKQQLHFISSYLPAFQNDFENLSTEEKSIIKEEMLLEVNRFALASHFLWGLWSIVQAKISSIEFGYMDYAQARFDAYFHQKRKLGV

Choline kinase alpha [9] = target: T1, Choline kinase alpha; assay: Binding affinity to human CKalpha1 assessed as dissociation constant by spectroflurometry
Outline: (§5)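 Purified human CK (cloned as reported earlier) at 1 µM was titrated with compound in 25 mM Tris, 150 mM NaCl, pH 7.5 at 25 °C. Compound ranges were 0.1–10 µM for CKα1 and 0.5–200 µM for CKβ. Tryptophan quenching was read with excitation at 280 nm, emission 300–400 nm and 5 nm slits. DMSO-matched controls were run, and Kd was fitted to a single-site model. Results are given as mean ± SD.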
Target sequence in this assay (P35790 whole entry): as the sequence (P35790 whole entry, looked up) above

[10] = Inhibition of [methyl-14C]choline uptake in human HepG2 cells at 30 uM incubated for 10 mins followed by removal of medium containing compound and subsequent addition of [methyl-14C]choline measured after 5 mins relative to control; type: functional; conditions: HepG2, 10 min; outline: as §2
RS4-11 [11] = assay: Antiproliferative activity against human RS4-11 cells assessed as inhibition of cell proliferation incubated for 72 hrs by MTT assay; type: functional; outline: as §1
[12] = Inhibition of [methyl-14C]choline uptake in human HepG2 cells at 10 uM incubated for 10 mins followed by removal of medium containing compound and subsequent addition of [methyl-14C]choline measured after 5 mins relative to control; type: functional; conditions: HepG2, 10 min; outline: as §2
HT-29 [13] = assay: Antiproliferative activity against human HT-29 cells assessed as inhibition of cell proliferation incubated for 72 hrs by MTT assay; type: functional; outline: as §1
HeLa [14] = assay: Antiproliferative activity against human HeLa cells assessed as inhibition of cell proliferation incubated for 72 hrs by MTT assay; type: functional; outline: as §1
[15] = target: Choline/ethanolamine kinase (Homo sapiens, UniProt Q9Y259); assay: Binding affinity to human CKbeta assessed as dissociation constant by spectroflurometry; outline: as §5
Chain of Choline/ethanolamine kinase (Q9Y259 whole entry): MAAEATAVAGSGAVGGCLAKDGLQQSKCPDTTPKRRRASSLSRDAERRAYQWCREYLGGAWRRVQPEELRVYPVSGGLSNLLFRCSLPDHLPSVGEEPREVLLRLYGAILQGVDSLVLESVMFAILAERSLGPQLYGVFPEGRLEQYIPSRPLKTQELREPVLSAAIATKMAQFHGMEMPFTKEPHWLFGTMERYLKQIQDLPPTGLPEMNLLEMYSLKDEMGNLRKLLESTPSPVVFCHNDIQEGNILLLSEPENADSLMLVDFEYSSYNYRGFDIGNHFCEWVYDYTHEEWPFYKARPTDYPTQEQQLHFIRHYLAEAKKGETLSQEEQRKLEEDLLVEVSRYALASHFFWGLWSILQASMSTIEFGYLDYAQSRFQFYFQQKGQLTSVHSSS

Choline kinase alpha [16] = target: T1, Choline kinase alpha; assay: as §3, with “10” for “30”; conditions: time 15.0 min; outline: as §4
Target sequence in this assay (P35790 whole entry, looked up): as the sequence (P35790 whole entry, looked up) above

Homo sapiens = species on record: Homo sapiens; assay: Selectivity index, ratio of Kd for human CKbeta to Kd for human CKalpha1
Choline kinase alpha [17] = target: T1, Choline kinase alpha; assay: as §3, with “[…]” for “phosphatidylcholine at 30 uM”; outline: as §4
Target sequence in this assay (P35790 whole entry): as the sequence (P35790 whole entry, looked up) above

Choline kinase alpha [18] = target: T1, Choline kinase alpha; assay: as §3, with “50” for “30”; conditions: time 15.0 min; outline: as §4
Target sequence in this assay (P35790 whole entry, looked up): as above

HT-29 [19] = assay: Induction of cell cycle arrest in human HT-29 cells assessed as increase accumulation of G0/G1 phase incubated for 24 hrs by PI staining based flowcytometry analysis; conditions: dose 1-2.5 µM
HeLa [20] = assay: Induction of cell cycle arrest in human HeLa cells assessed as accumulation at S phase at 1 uM incubated for 24 hrs by PI staining based flowcytometry analysis (reference value: 32.30 %); type: functional
HeLa [21] = assay: Induction of apoptosis in human HeLa cells measured for 48 hrs by annexin V-FITC and PI staining based flowcytometry analysis; type: functional, cell-based; conditions: dose 2.5-5 µM
Outline: (§6)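 Treated cells were collected at different times, dual-stained with annexin V-FITC (phosphatidylserine exposure) and propidium iodide (DNA), and analysed by bi-parametric flow cytometry.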

HT-29 [22] = assay: Induction of mitochondrial membrane potential loss in human HT-29 cells measured for 48 hrs by JC1 staining based flow cytometry analysis; type: functional, cell-based; conditions: dose 2.5-5 µM
Outline: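 Cells were treated with compound, then stained with the fluorescent dye JC-1. Loss of mitochondrial membrane potential was monitored by flow cytometry.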

HT-29 [23] = assay: Induction of apoptosis in human HT-29 cells at 2.5 to 5 uM by annexin V-FITC and PI staining based flowcytometry analysis; type: functional, cell-based; conditions: dose 2.5-5 µM, time 24-48 hrs, TDE = time-dependent effect; outline: as §6
HT-29 [24] = assay: Induction of apoptosis in human HT-29 cells measured for 48 hrs by annexin V-FITC and PI staining based flowcytometry analysis; type: functional, cell-based; conditions: dose 2.5-5 µM; outline: as §6
HeLa [25] = assay: Induction of cell cycle arrest in human HeLa cells assessed as accumulation at G0/G1 phase at 2.5 uM incubated for 24 hrs by PI staining based flowcytometry analysis (reference value: 57 %); type: functional
HeLa [26] = assay: Induction of cell cycle arrest in human HeLa cells assessed as accumulation at G0/G1 phase at 1 uM incubated for 24 hrs by PI staining based flowcytometry analysis (reference value: 57 %); type: functional
HT-29 [27] = assay: Induction of cell cycle arrest in human HT-29 cells assessed as accumulation at G0/G1 phase at 1 uM incubated for 24 hrs by PI staining based flowcytometry analysis (reference value: 60.20 %); type: functional
HeLa [28] = assay: Induction of cell cycle arrest in human HeLa cells assessed as accumulation at G2/M phase at 2.5 uM incubated for 24 hrs by PI staining based flowcytometry analysis (reference value: 10.70 %); type: functional
HT-29 [29] = assay: Induction of cell cycle arrest in human HT-29 cells assessed as accumulation at G2/M phase at 2.5 uM incubated for 24 hrs by PI staining based flowcytometry analysis (reference value: 12.40 %); type: functional
HT-29 [30] = assay: Induction of cell cycle arrest in human HT-29 cells assessed as accumulation at S phase at 1 uM incubated for 24 hrs by PI staining based flowcytometry analysis (reference value: 27.40 %); type: functional
HT-29 [31] = assay: Induction of cell cycle arrest in human HT-29 cells assessed as accumulation at G0/G1 phase at 2.5 uM incubated for 24 hrs by PI staining based flowcytometry analysis (reference value: 60.20 %); type: functional
HT-29 [32] = assay: Induction of cell cycle arrest in human HT-29 cells assessed as accumulation at G2/M phase at 1 uM incubated for 24 hrs by PI staining based flowcytometry analysis (reference value: 12.40 %); type: functional
HeLa [33] = assay: Induction of cell cycle arrest in human HeLa cells assessed as accumulation at G2/M phase at 1 uM incubated for 24 hrs by PI staining based flowcytometry analysis (reference value: 10.7 %); type: functional
HeLa [34] = assay: Induction of apoptosis in human HeLa cells at 2.5 to 5 uM by annexin V-FITC and PI staining based flowcytometry analysis; type: functional, cell-based; conditions: dose 2.5-5 µM, time 24-48 hrs, TDE = time-dependent effect; outline: as §6
HeLa [35] = assay: Induction of mitochondrial membrane potential loss in human HeLa cells by JC1 staining based flow cytometry analysis; conditions: dose 2.5-5 µM
HT-29 [36] = assay: Induction of cell cycle arrest in human HT-29 cells assessed as accumulation at S phase at 2.5 uM incubated for 24 hrs by PI staining based flowcytometry analysis (reference value: 27.40 %); type: functional
HeLa [37] = assay: Induction of cell cycle arrest in human HeLa cells assessed as accumulation at S phase at 2.5 uM incubated for 24 hrs by PI staining based flowcytometry analysis (reference value: 32.30 %); type: functional

GI50 (CCRF-CEM [5]) [nM] | inhibition (Choline kinase alpha [8]) [%] | Kd (Choline kinase alpha [9]) [nM] | GI50 (RS4-11 [11]) [nM] | GI50 (HT-29 [13]) [nM] | GI50 (HeLa [14]) [nM] | Kd [15] [nM] | inhibition (Choline kinase alpha [16]) [%] | Ratio (Homo sapiens) | inhibition (Choline kinase alpha [18]) [%] | Structure (SMILES) | inhibition at 30 µM [6] [%] | inhibition at 10 µM [7] [%] | inhibition at 30 µM [10] [%] | inhibition at 10 µM [12] [%] | also measured
180 | 28 | 670 | 220 | 160 | 950 |  |  |  |  | c1ccc(-c2ccc(C[n+]3ccc(N4CCCC4)cc3)cc2)cc1 | 79.5 | 56.7 | 84.3 | 70.3 | 
1700 | 76 | 185 | 1400 | 850 | 1700 | 20000 | 38.6 | 108 |  | CN(c1ccccc1)c1cc[n+](Cc2ccc(-c3ccccc3)cc2)c2cc(Cl)ccc12 | 93.3 | 85.5 | 94.8 | 87.2 | IC50 (Choline kinase alpha [17]): 12600 nM
560 | 27.5 | 400 | 30 | 4600 | 16200 | 33000 | 35.8 | 83 | 38.7 | Clc1ccc2c(N3CCCCCC3)cc[n+](Cc3ccccc3)c2c1 |  |  |  |  | 

Second part, the compound before the results:

Structure (SMILES) | GI50 (CCRF-CEM [5]) [nM] | inhibition (Choline kinase alpha [8]) [%] | Kd (Choline kinase alpha [9]) [nM] | GI50 (RS4-11 [11]) [nM] | GI50 (HT-29 [13]) [nM] | GI50 (HeLa [14]) [nM] | Kd [15] [nM] | inhibition (Choline kinase alpha [16]) [%] | Ratio (Homo sapiens) | inhibition (Choline kinase alpha [18]) [%] | inhibition at 30 µM [6] [%] | inhibition at 10 µM [7] [%] | inhibition at 30 µM [10] [%] | inhibition at 10 µM [12] [%] | also measured
CN(c1ccccc1)c1cc[n+](Cc2ccc(-c3ccc(C[n+]4ccc(N(C)c5ccccc5)c5ccc(Cl)cc54)cc3)cc2)c2cc(Cl)ccc12 |  |  |  |  |  |  |  |  |  |  |  |  |  |  | GI50 (RS4-11 [1]): 170 nM; GI50 (HeLa [2]): 830 nM; GI50 (CCRF-CEM [3]): 610 nM; GI50 (HT-29 [4]): 400 nM
c1ccc(C[n+]2ccc(N3CCCC3)cc2)cc1 | 5300 | 19.6 | 24000 | 8300 | 38000 | 66000 |  | 11.1 |  | 27.8 |  |  |  |  | 
CN(C)c1cc[n+](Cc2ccc(CCCCc3ccc(C[n+]4ccc(N(C)C)cc4)cc3)cc2)cc1 |  |  |  |  |  |  |  |  |  |  |  |  |  |  | GI50 (RS4-11 [1]): 1000 nM; GI50 (HeLa [2]): 1900 nM; GI50 (CCRF-CEM [3]): 210 nM; GI50 (HT-29 [4]): 1900 nM
Clc1ccc2c(N3CCCCCC3)cc[n+](Cc3ccc(-c4ccccc4)cc3)c2c1.[Br-] | 150 | 94.4 | 370 | 60 | 90 | 360 | 63000 | 74.4 | 171 |  | 96.7 | 86.9 | 95.5 | 88.2 | Activity (HT-29 [19]): Dose-dependent effect; Activity (HeLa [20]): 25.23%; Activity (HeLa [21]): Dose-dependent effect; Activity (HT-29 [22]): Dose-dependent effect; Activity (HT-29 [23]): Tde; Activity (HT-29 [24]): Dose-dependent effect; Activity (HeLa [25]): 66.27%; Activity (HeLa [26]): 67.47%; Activity (HT-29 [27]): 88%; Activity (HeLa [28]): 4.5%; Activity (HT-29 [29]): 7.9%; Activity (HT-29 [30]): 5.1%; Activity (HT-29 [31]): 86.3%; Activity (HT-29 [32]): 6.9%; Activity (HeLa [33]): 7.31%; Activity (HeLa [34]): Tde; Activity (HeLa [35]): Dose-dependent effect; Activity (HT-29 [36]): 5.8%; Activity (HeLa [37]): 27.31%; IC50 (Choline kinase alpha [17]): 6740 nM
CN(c1ccccc1)c1cc[n+](Cc2ccccc2)c2cc(Cl)ccc12 | 2200 | 28.4 | 890 | 3000 | 4500 | 16300 | 36000 | 23.1 | 41 | 18.6 |  |  |  |  | 
